Results gathered from unrelated publications.
Lines come from different studies, so protocols differ.
Effect on: cell growth or viability

CC1(C)C=Cc2cc(/C=C/C(=O)N3CCN(c4ccc(O)cc4)CC3)ccc2O1 — viability (rat Primary cortical neuron; MTT; 1 µM, 12 h): 98%
C[C@H]1CCC/C=C/[C@@H]2C[C@H](O)C[C@H]2[C@H](O)/C=C/C(=O)O1 — EC50 (HeLa; ATP luminescence): 40 nM
CCC1(OC(=O)C(C)c2ccc3cc(OC)ccc3c2)C(=O)OCc2c1cc1n(c2=O)Cc2cc3cc4c(cc3nc2-1)OCO4 (stereo not shown) — IC50 (HeLa; MTT): 2.18 µM
C[C@H]1CN(c2ccncc2NC(=O)c2ccc(F)c(-c3c(F)cccc3F)n2)C[C@@H](N)[C@@H]1O — GI50 (KMS-11; thymidine uptake): 123 nM
COc1ccc(NC(=O)CC(Nc2ccc(OC)cc2)c2ccc3c(c2)C=CC(C)(C)O3)cc1 (stereo not shown) — viability (rat Primary cortical neuron; MTT; 1 µM, 12 h): > 80%
O=C(Cc1ccc2ccccc2c1)N[C@@H](Cc1ccccc1)C(=O)N[C@H](Cc1ccccc1)C(=O)N[C@H](Cc1ccc(OP(=O)(O)O)cc1)C(=O)O — IC50 (HeLa; MTT; 48 h): 500 µM
CC1(C)C=Cc2cc(/C=C/C(=O)Oc3ccccc3)ccc2O1 — viability (rat Primary cortical neuron; MTT; 1 µM, 12 h): 81%
CN[C@@H]1C[C@H]2O[C@@](C)([C@@H]1OC)n1c3ccccc3c3c4c(c5c6ccccc6n2c5c31)C(=O)NC4 — GI50 (U2OS): 26 nM
C[S@@+]([O-])CCCCN=C=S — IC50 (Hepa-1c1c7; crystal violet; 48 h): 16.7 µM
COc1cc2c3c(n(CCCNCCO)c(=O)c2cc1OC)-c1cc2c(cc1C3=O)OCO2 — GI50 (UACC-62; SRB): 30 nM
